# OX1R antag-1: blocks the human orexin 1 receptor | O43613 | OX1R-expressing cells, FRET antagonist read-out | inhibition, % at 6.6 µM | 1.8% of 330,000 active | AID 485270; in the data active means inhibition mostly above about 38%, no sharp cut-off; inactive means mostly below about 40%;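 further: 0% = agonist challenge alone and 100% = reference antagonist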
# Target sequence (O43613 whole entry, looked up): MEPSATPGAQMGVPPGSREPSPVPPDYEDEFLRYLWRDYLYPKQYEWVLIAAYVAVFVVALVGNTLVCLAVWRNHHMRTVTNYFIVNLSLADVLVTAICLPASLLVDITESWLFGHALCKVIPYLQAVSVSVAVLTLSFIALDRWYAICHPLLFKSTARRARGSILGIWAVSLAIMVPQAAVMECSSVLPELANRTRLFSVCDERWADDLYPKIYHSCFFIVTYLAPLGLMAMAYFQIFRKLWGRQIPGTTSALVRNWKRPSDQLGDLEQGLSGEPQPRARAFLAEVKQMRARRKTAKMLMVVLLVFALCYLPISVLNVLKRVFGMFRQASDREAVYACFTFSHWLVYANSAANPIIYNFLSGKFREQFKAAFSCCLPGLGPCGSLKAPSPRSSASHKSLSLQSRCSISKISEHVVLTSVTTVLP
# TAAR1 antag: antagonists of human TAAR1 | CHO RD-HGA16 TAAR1, Fluo-8 calcium fluorescence, antagonist | inhibition, % at 3 µM | 1.5% of 360,000 active | AID 624466;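 active means inhibition above a per-plate cutoff, the mean inhibition of test compounds on that plate plus 3 SD, cut at about 49% in these data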;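 further: 0% = DMSO plus EC80 beta-PEA response and 100% = DMSO alone without agonist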
#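 System: RD-HGA16 CHO cells with stable hTAAR1 and Gα16 | Probe or stimulus: EC80 β-phenethylamine stimulus | Dosing: 3 µM, single point | Times: Dye loading 75 min at 37 °C, then 30 min room temperature | Measured by: Fluo-8 calcium-sensitive fluorescence | Read-out basis: % inhibition of agonist calcium response | Replicates: n of 1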
# TAAR1 ag: agonists of human TAAR1 | CHO RD-HGA16 TAAR1, Fluo-8 calcium fluorescence; vehicle wells 0%, saturating PEA agonist 100% | Q96RJ0 | activation, % at 3 µM | 0.99% of 360,000 active;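 active means activation above the mean activation of all test compounds in the run plus 3 SD, cut at about 38% in these data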
#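 test system = CHO RD-HGA16 cells carrying human TAAR1 plus Gα16 | schedule = 17-24 h seeding, 75 min 37 °C dye, 30 min RT | compound dosing = 3 µM single concentration | control set = DMSO and PEA EC100 | replicates = n 1 | signal = Fluo-8 fluorescence, 5 s baseline then 140 s kinetic read | measure = percent activation vs PEA EC100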
# OX1R antag-2: blocks the human orexin 1 receptor; AID 434989; 0.43% of 330,000 active; inhibition, % at 5 µM; CHO/OX1R cells, Fluo-8 calcium fluorescence, orexin A;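 active means inhibition above its plate's threshold, mean inhibition of all tested compounds on the plate plus 3 SD, cut at about 37% in these data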;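 further: 0% = orexin A challenge wells and 100% = SB-334867-A antagonist wells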
# CHO parental Ca: counter-screen: ATP calcium response change in parental CHO cells; parental CHO-K1, ATP-induced calcium, Fluo-8 fluorescence; inhibition, % at 5.6 µM; 0.63% of 330,000 active; AID 463079;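 active means inhibition above that plate's mean sample inhibition plus 3 SD, cut at about 26% in these data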;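 further: 0% = ATP-challenged DMSO wells and 100% = DMSO wells without ATP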
#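 Assay system – parental CHO cells · Reagent – ATP stimulus · Detection – intracellular calcium via Fluo-8 no-wash fluorescent dye · Evaluation – percent inhibition of ATP-evoked calcium rise, normalized to controls · Controls – ATP wells versus no-ATP DMSO wells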
# OX1R HTRF conf: OX1R (human) antagonism, HTRF confirmed; shares compounds with OX1R antag-1; OX1R-expressing cells, HTRF antagonist assay; inhibition, % at 6.6 µM; 49% of 1,800 active; in the data active means inhibition above about 55%;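 further: CHO cells expressing OX1R stimulated with orexin A at about EC80; 0% = agonist challenge alone and 100% = reference antagonist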
# CHO-K1 HTRF cnt: counter-screen: parental CHO-K1 HTRF response; shares compounds with OX1R antag-1; parental CHO-K1 cells, HTRF counterscreen; inhibition, % at 6.6 µM; 48% of 1,800 active; AID 493232; in the data active means inhibition above about 17%;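 further: 0% = agonist challenge with vehicle and 100% = vehicle alone without agonist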
# Starred values were filed as active, the others as inactive; / = no result shown. Shown are actives, neighbours in structure and some others; about 3.9% of the full set was active somewhere.
SMILES,OX1R antag-1,TAAR1 antag,TAAR1 ag,OX1R antag-2,CHO parental Ca,OX1R HTRF conf,CHO-K1 HTRF cnt
O=Cc1ccc2c(c1)OCCOCCOCCOCCO2,/,-16,4,/,/,/,/
Cc1nn(C)cc1/C=N/NC(=O)c1ccc2c(c1)OCO2,83*,-4,4,-8,0,10,9
NC(=O)c1ccsc1NC(=O)c1ccc2c(c1)CCCC2,79*,24,-1,-11,-4,66*,2
CC(C)(C)n1cnnc1Sc1ncccc1[N+](=O)[O-],85*,-8,3,-9,-6,32,29*
O=C1c2ccc(-c3ccc4c(c3)C(=O)N(CCO)C4=O)cc2C(=O)N1CCO,174*,24,8,-9,-5,66*,82*
O=C(N/N=C/c1ccc([N+](=O)[O-])cc1)c1cccc2cc[nH]c12,9,12,12,-17,-3,/,/
O=C1c2ccc(Oc3ccc4c(c3)C(=O)N(CCCO)C4=O)cc2C(=O)N1CCCO,136*,-7,18,-5,-20,45,25*
O=C(CCNS(=O)(=O)c1cccc2nsnc12)NC1CCN(Cc2ccccc2)CC1,78*,-17,0,-26,-24,36,53*
C[C@H](NC(=O)[C@@H]1CCCN1C(=O)[C@@H]1CCCN1C(=O)c1cccc2ccccc12)c1ccccc1,/,9,2,/,/,/,/
Cc1nnc(N/N=C/c2ccc([N+](=O)[O-])cc2)n1N,127*,-37,3,-5,3,38,76*
O=C(N/N=C/c1ccc([N+](=O)[O-])s1)c1ccccc1,107*,18,1,-4,-11,36,52*
O=C(NCCc1ccccc1)/C(=C\c1ccc([N+](=O)[O-])cc1)NC(=O)c1ccco1,27,-6,34,-10,-3,/,/
COc1cc(C(C)=O)ccc1OCC(=O)Nc1ccc(S(=O)(=O)N2CCCCC2)cc1,/,19,6,/,/,/,/
Cc1cc(C)c2[nH]c3nc(SCC(=O)O)nnc3c2c1,104*,-6,10,1,-9,26,14
Cn1ncc2c(Nc3ccc4ccccc4c3)ncnc21,78*,-6,3,-20,-17,78*,2
COC(=O)c1ccc2c(=O)n(CCCCCC(=O)NC3CCCCC3)c(=O)[nH]c2c1,/,12,0,/,/,/,/
NC1CCN(c2cccc(Cl)n2)CC1,6,/,/,-18,-8,/,/
O=C(NCCCN1CCOCC1)c1sc2cc([N+](=O)[O-])ccc2c1Cl,93*,/,/,-11,-9,39,56*
CC1(C)OC(=O)C(=NNc2ccc(O)cc2)C(=O)O1,82*,-21,3,-4,23,19,24*
COc1cccc(-c2nnc(SCC(=O)Nc3ccc4c(c3)OCCO4)n2Cc2ccco2)c1,78*,25,12,24,-19,52,5
CCOC(=O)C1C(C)=C(Nc2ccc(OC)cc2)C(=O)N1c1ccc(OC)cc1 (stereo not given),5,9,3,-12,-13,/,/
O=C(Nc1ccc2c(c1)OCO2)c1cc(C2CCCCN2C(=O)CCCc2ccccc2)on1 (stereo not given),/,21,9,/,/,/,/
O=C1c2cccc3cccc(c23)C(=O)N1c1ccccn1,99*,-3,3,-12,-12,61*,60*
C=CCSc1nnc2c(n1)OC=Nc1ccccc1-2,36,3,4,-8,-5,/,/
NC(=S)N=Nc1c(O)[nH]c2ccc(F)cc12,83*,0,4,5,-2,46,36*
SMILES,OX1R antag-1,TAAR1 antag,TAAR1 ag,OX1R antag-2,CHO parental Ca,OX1R HTRF conf,CHO-K1 HTRF cnt
O=C(CCS(=O)(=O)c1cccc2nsnc12)N1CCN(C(=O)c2ccco2)CC1,91*,-6,-1,-6,6,35,53*
COc1cccc2sc(Nc3nc(-c4ccncc4)cs3)nc12,82*,5,0,16,6,98*,8
COc1ccc(C(=O)Nc2ccc3ccccc3n2)cc1OC,77*,3,10,-2,-17,78*,1
COc1ccc(CNC(=O)COC(=O)c2ccccc2C(=O)c2ccccc2)cc1,12,8,7,-26,-9,/,/
COc1ccc(C(=O)O)cc1NS(=O)(=O)c1cccc2nsnc12,116*,-16,14,-9,-15,42,30*
CCCCC(=O)N(C)c1c(CC)nc2c(OCc3cccc(Cl)c3)cccn12,/,-21,-2,/,/,/,/
Cc1ccc(C(=O)OCC(=O)NCc2cccs2)cc1S(=O)(=O)N1CCOCC1,11,-13,5,-28,-6,/,/
Cc1ccc(C(=O)c2c(C)oc3c2C(=O)C(=O)c2ccccc2-3)cc1,135*,/,/,-7,-31,70*,27*
COc1cc(OC)cc(C(=O)N[C@H](C(=O)OCC(=O)Nc2cccnc2Cl)C(C)C)c1,8,6,-1,-3,-19,/,/
CCN1C/C(=C/c2ccc(OC)c(O)c2)C(=O)/C(=C/c2ccc(OC)c(O)c2)C1,16,2,4,-23,-16,/,/
COc1cccc(-c2nn(C)c3sc(C(=O)N4CCN(c5ccccn5)CC4)cc23)c1,78*,/,/,8,0,50,4
c1ccc2c(c1)oc1c(NCc3ccc4c(c3)OCO4)ncnc12,88*,/,/,29,19,82*,4
Cc1cc(C)c(C(O)c2ncc(-c3ccccc3Cl)[nH]2)c(C)c1 (stereo not given),/,-22,5,/,/,/,/
CCCCNC(=O)c1nc(C2CCN(S(=O)(=O)c3ccc(S(C)(=O)=O)cc3)CC2)oc1-c1ccccc1,/,-17,1,/,/,/,/
COc1ccc(NC(=O)C2c3ccccc3OCC(=O)N2C2CC2)cc1 (stereo not given),/,-11,2,/,/,/,/
COc1ccccc1Cc1c(C(C)(C)C)nc2c3ccccc3ccn12,/,-10,2,/,/,/,/
CCCn1cnc2cc(NC(=O)c3ccco3)ccc21,94*,-10,2,-17,-9,23,-3
O=C(Nc1cccc(Cl)c1)Nc1ccc(Br)cc1F,82*,19,6,15,10,36,15

# High-throughput results deposited in PubChem BioAssay by The Scripps Research Institute Molecular Screening Center.
